Results from paper PMC4574835 (British Journal of Clinical Pharmacology, 2015).

Assays:
[1] = Population PK model; format: in vivo, human
[2] = Individual predicted steady-state PK parameters; format: in vivo, human; settings: for Tmax / AUC / Cmax: human, plasma, oral; for AUC: AUC(0-τ); for AUC / Cmax / Cτ: steady state
Procedure, shortened: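 Individual parameters were empirical Bayes estimates from the final population model, using each subject's actual dose after repeat dosing. AUC(0-τ) was Dose/([CL/F_i]/F). Cmax, tmax and Cτ came from simulated steady-state concentration–time profiles using individual parameters, assuming no inter-occasion variability and zero residual variability. Summary statistics were computed.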

[3] = test system: organic cation transporter, OCT2; settings: cited from earlier work
[4] = Exploratory PK-PD relationship, safety endpoints; format: in vivo, human; settings: AUC(0-τ), Cmax and Cτ; except serum creatinine and CRCL
Procedure, shortened: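 This was an exploratory graphical analysis in phase 2b/3 treatment-naive patients. Individual predicted steady-state Cτ, Cmax and AUC(0-τ) came from the final population model, using actual doses and assuming no inter-occasion variability. They were plotted against change from baseline in serum creatinine, creatinine clearance, urine albumin:creatinine ratio, ALT and total bilirubin, both as maximal change over 48 weeks and as change at week 48.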

[5] = test system: viral strains harboring major integrase resistance mutations selected for by raltegravir and elvitegravir; settings: in vitro; mutations selected for by RAL and EVG; cited from earlier work
[6] = NONMEM point estimate, inter-individual variability
[7] = NONMEM point estimate, listed as DTG
[8] = 10 mg, ING111521, 10 mg once daily, geometric mean (95% CI)
[9] = 10 mg, SPRING-1, 10 mg once daily, geometric mean (95% CI)
[10] = 50 mg, ING111521, 50 mg once daily, geometric mean (95% CI)
[11] = 50 mg, SPRING-2, 50 mg once daily, geometric mean (95% CI)

## C[C@@H]1CCO[C@H]2Cn3cc(C(=O)NCc4ccc(F)cc4F)c(=O)c(O)c3C(=O)N12 [dolutegravir, Dolutegravir]
[1]; NONMEM point estimate
  ALAG (absorption lag-time): 0.263 h
  ka (absorption rate constant): 2.24 h^–1
[1]; NONMEM point estimate, factor on F for 10 mg dose
  F ∼ 10 mg: 1.24
[1]; NONMEM point estimate, factor on F for females
  F ∼ GENDER: 1.21
[1]; [6]
  ω^2V (variance of random effect of V/F): 0.0188
  ω^2ka (variance of random effect of ka): 0.224
[1]; [7]
  ALAG (absorption lag-time): 0.263 (0.0942, 0.432) h
  ka (absorption rate constant): 2.24 (1.56, 2.92) h^–1
[1]; NONMEM point estimate, power coefficient (WT/70)
  V/F ∼ WT: 0.768
[1]; NONMEM point estimate, residual variability
  σ^2prop (proportional residual error): 0.0704
[1]; age 18–68 years
  CL/F range over age in analysis population: 0.772–0.998 l h^–1
[1]; bootstrap median, 1000 runs
  ALAG: 0.262 h
  CL/F: 0.901 l h^–1
  F ∼ 10 mg: 1.24
  F ∼ GENDER: 1.21
  V/F: 17.4 L
  V/F ∼ WT: 0.774
  ka: 2.21 h^–1
  σ^2prop: 0.0698
  ω^2CL: 0.0539
  ω^2V: 0.0182
  ω^2ka: 0.217
[1]; compared with SPRING-1 and SPRING-2
  Increase in CL/F for study ING111521: 35%
[1]; compared with males, mean
  Oral bioavailability (F) higher in female subjects: 21%
[1]; human, plasma, oral
  Vd/F: 17.4 L
[1]; vs non-current smokers, mean
  Apparent clearance higher in current smokers: 16%
[1]; weight 39–135 kg
  CL/F range over weights in analysis population: 0.697–1.20 l h^–1
  V/F range over weights in analysis population: 11.1 to 28.8 L
[2]
  Tmax: ~2 h
[2]; 10 mg
  Tmax: 1.66 h
[2]; [8]
  AUC: 9330 ng·h/mL
  Cmax: 691 ng/mL
[2]; [9]
  AUC: 14300 ng·h/mL
  Cmax: 957 ng/mL
[2]; 50 mg
  Tmax: 1.94 h
[2]; [10]
  AUC: 41300 ng·h/mL
  Cmax: 2940 ng/mL
[2]; 50 mg, SPRING-1, 50 mg once daily, geometric mean (95% CI)
  AUC: 53800 ng·h/mL
[2]; [11]
  AUC: 53600 ng·h/mL
  Cmax: 3690 ng/mL
[2]; 50 mg once daily, three studies pooled (n = 449), geometric mean
  Cτ: 1.11 µg ml^–1
[2]; ING111521, 10 mg once daily, geometric mean (95% CI)
  Cτ: 0.168 (0.136, 0.208) µg ml^–1
[2]; ING111521, 50 mg once daily, geometric mean (95% CI)
  Cτ: 0.785 (0.689, 0.895) µg ml^–1
[2]; SPRING-1, 10 mg once daily, geometric mean (95% CI)
  Cτ: 0.311 (0.281, 0.345) µg ml^–1
[2]; SPRING-1, 25 mg once daily, geometric mean (95% CI)
  Cτ: 0.530 (0.462, 0.609) µg ml^–1
[2]; SPRING-1, 50 mg once daily, geometric mean (95% CI)
  Cτ: 1.17 (1.04, 1.33) µg ml^–1
[2]; SPRING-2, 50 mg once daily, geometric mean (95% CI)
  Cτ: 1.10 (1.05, 1.15) µg ml^–1
[3]
  Inhibition of OCT2: known to inhibit
[4]
  Relationship between DTG exposure and the safety endpoints: No relationship
[5]
  Activity against viral strains harboring major integrase resistance mutations: retains activity
